Assay results reported in article PMC9774329 (ACS Omega, 2022).

Legend:
Assay type in all cases: cell-based, human
[1] = system: HCT-116 cell line; assay: MTT antiproliferative assay on colon cancer cells; conditions: HCT-116, MTT, 48 h; compared to 3′-O-methyltaxifolin and quercetin
Summary of the method: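 HCT-116 cells were seeded at 20,000 cells/well in DMEM with FBS, L-glutamine, penicillin, streptomycin and selenium chloride at 37 °C in CO2. They were exposed to test compound at 5.0–40 μg/mL for 48 h, with untreated controls. MTT (5.0 mg/mL) was added for 4 h, then DMSO […], and OD was read at 570 nm. Done in triplicate.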

[2] = system: colon (HCT-116) cancer cells; assay: Apoptosis confirmation by DAPI staining; conditions: HCT-116, 48 h post-treatment
Summary of the method: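 Fixed HCT-116 cells were examined for apoptosis after 48 h compound exposure. Cells were fixed in 4% paraformaldehyde and stained in the dark with DAPI (1.0 μg/mL). Nuclear morphology was assessed by fluorescence confocal scanning microscopy.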

[3] = system: caspase-3 expression in HCT-116 cells; assay: Caspase-3 detection by ELISA in cell lysates; conditions: HCT-116, 48 h treatment, 40 μg/mL
Summary of the method: (§1)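 HCT-116 cells were seeded at 50,000 cells/well in a CO2 incubator. After 24 h, at 70–80% confluence, cells received test compound at 40 μg/mL for 48 h; untreated cells served as controls. Cells were PBS-washed, detached with 0.35% trypsin and spun at 1000 rpm. Pellets were lysed 60 min and re-spun at 1000 rpm for 15 min. Lysates were assayed with human caspase-3 or caspase-9 ELISA kits, absorbance 620 nm.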

[4] = system: caspase-9 expression in HCT-116 cells; assay: Caspase-9 detection by ELISA in cell lysates; conditions: HCT-116, 48 h treatment, 40 μg/mL
Summary of the method: as §1

With `O=C1c2c(O)cc(O)cc2OC(c2ccc(O)c(O)c2)C1O` (stereo not shown) [Compound 4, Dihydroquercetin (taxifolin)] the “reduction in the numbers of cancer cells” value [1] was “significant reductions”, the “apoptosis induction (chromatin condensation, nuclear shrinkage) by DAPI staining” value (“apoptosis induction” for short) [2] was “induced apoptosis” and the “caspase-3 expression (ELISA, optical density)” value (“caspase-3 expression” below) [3] was “increase”. For the same compound, the “caspase-9 expression (ELISA, optical density)” value (“caspase-9 expression” below) [4] was “increase”.

With `O=c1c(O)c(-c2ccc(O)c(O)c2)oc2cc(O)cc(O)c12` [Compound 6, Quercetin] the “apoptosis induction” value [2] was “induced apoptosis”, the “caspase-3 expression” value [3] was “increase” and the “caspase-9 expression” value [4] was “increase”.

In the case of `COc1cc(O)c2c(c1)O[C@H](c1ccc(O)c(O)c1)[C@@H](O)C2=O` [Compound 3, 7-O-Methyltaxifolin], the “reduction in the numbers of cancer cells” value [1] is reported as “significant reductions”, the “apoptosis induction” value [2] is reported as “induced apoptosis” and the “caspase-3 expression” value [3] is reported as “increase”. The “caspase-9 expression” value [4] was “increase”.

In the case of `COc1cc(O)c2c(c1)O[C@H](c1ccc(O)c(OC)c1)[C@@H](O)C2=O` [Compound 1, 7,3′-Di-O-methyltaxifolin], the “reduction in the numbers of cancer cells” value [1] is reported as “significant reductions”, the “apoptosis induction” value [2] is reported as “induced apoptosis” and the “caspase-3 expression” value [3] is reported as “increase”. The “caspase-9 expression” value [4] was “increase”.

With `COc1cc([C@H]2Oc3cc(O)cc(O)c3C(=O)[C@@H]2O)ccc1O` [Compound 2, 3′-O-Methyltaxifolin] the “apoptosis induction” value [2] was “induced apoptosis”, the “caspase-3 expression” value [3] was “increase” and the “caspase-9 expression” value [4] was “increase”.

With `COc1c(-c2ccc(O)c(O)c2)oc2cc(O)cc(O)c2c1=O` [Compound 5, 3-O-Methylquercetin] the “reduction in the numbers of cancer cells” value [1] was “significant reductions”, the “apoptosis induction” value [2] was “induced apoptosis” and the “caspase-3 expression” value [3] was “increase”. For the same compound, the “caspase-9 expression” value [4] was “increase”.
